Laboratory results from PMC9260726 (ACS Infectious Diseases, 2022).

Columns and labels:
[1] = system: SARS-CoV-2 BetaCoV/Germany/BavPat1/2020; assay type: cell-based
[2] = system: SARS-CoV-1 S pseudotyped particles; assay type: cell-based
[3] = system: SARS-CoV-2 BetaCoV/Germany/BavPat1/2020; assay: Time-of-addition assay in Vero CCL81, plaque assay; assay type: cell-based
[4] = system: VSV-G protein pseudotyped particles; assay type: cell-based, vesicular stomatitis virus
[5] = system: SARS-CoV-2 BetaCoV/Germany/BavPat1/2020; assay type: cell-based; remark: listed apart in the source
[6] = system: SARS-CoV-2 S pseudotyped particles; assay type: cell-based
Vero CCL81 cells = conditions: 1 μM, 18 h
[7] = system: human pneumocyte-like cells; assay: Pneumocyte-like cell MTT viability assay; assay type: cell-based; conditions: 10 μM, 48 h, uninfected
In short: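 Human pneumocyte-like cells derived from H9 embryonic stem cells, used on day nine of differentiation. An uninfected duplicate set received the same drug concentrations as the antiviral set. After 48 h at 37 °C, viability was read by MTT assay. Viability was expressed as a percentage of the DMSO control, in triplicate.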

HeLa-hACE2 = conditions: HeLa-hACE2, conditions of the antiviral assay, 16 h
[8] = system: SARS-CoV-2 nucleoprotein and spike protein; assay type: cell-based
[9] = system: ocular angiogenic disease models; conditions: 0.25 mg/kg; cited from earlier work
SARS-CoV-2 USA-WA1/2020 = assay type: cell-based
[10] = system: SARS-CoV-2 negative-stranded viral RNA; assay: In vitro transcribed viral RNA replication assay, negative-stranded RNA RT-qPCR; assay type: cell-based
ACE2 = ACE2 immunoblot analysis in Vero E6; assay type: cell-based, monkey; conditions: Vero E6, after 24 h
Vero E6 = conditions: Vero E6, conditions of the antiviral assay, 16 h
SARS-CoV-2 dsRNA = assay type: cell-based
[11] = system: SARS-CoV-2 BetaCoV/Germany/BavPat1/2020; assay type: cell-based; conditions: effect only at 10 μM, less potent than Apra S4
SARS-CoV-2 = conditions: COVID-19 patients; cited from earlier work

CC[C@H](C)[C@H]1C(=O)N2CCC[C@H]2C(=O)O[C@H](C(C)(C)C)C[C@@H](C)C[C@H](O)[C@H](C)C2=N[C@@H](CCC(=O)N[C@@H](Cc3ccc(OC)cc3)C(=O)N(C)[C@@H](C)C(=O)N1C)CS2 [Apra S4, apratoxin S4]
SARS-CoV-2 multicycle growth [1]: strongly reduced
virus titers ([1]; […], below limit of detection): < 100 PFU/mL
viral entry of SARS-CoV-1 S pseudotyped particles (luciferase) [2]: slightly enhanced infection
antiviral activity by time of addition [3]: did not lose its antiviral activity even if added 2 h after infection
VSV-G-mediated entry [4]: None of the compounds impacted
reduction in infectious virus titers in the supernatant [5]: more than 100 fold
viral entry of SARS-CoV-2 S pseudotyped particles (luciferase) [6]: slightly enhanced infection
cytotoxic effects (CellTiter-Glo) (Vero CCL81 cells): not due to cytotoxic effects
cytotoxicity in pneumocyte-like cells [7]: No cytotoxicity
cytotoxicity (HeLa-hACE2): Cytotoxicity was not observed
nucleoprotein signal intensity in infected cells [8]: increased
number of infected cells (N or S positive) [8]: significantly reduced number of infected cells
spike protein staining intensity in infected cells [8]: significantly reduced
viral protein expression at the cell surface (nucleoprotein and spike) [8]: inhibitory effect of Apra S4 was even more pronounced
efficacy in ocular angiogenic disease models in vivo [9]: exquisite efficacy
toxicity in ocular angiogenic disease models in vivo [9]: without toxicity or histological abnormalities
viral replication in human pneumocyte-like cells (SARS-CoV-2 USA-WA1/2020): significantly decreased viral replication
negative-strand viral RNA [10]: reduced the negative-strand RNA
concentration giving decreased ACE2 protein levels (ACE2): ≥ 1 µM
cytotoxic effect (WST-8) (Vero E6 cells): No cytotoxic effect was observed
cytotoxicity (Vero E6): Cytotoxicity was not observed
dsRNA intermediates in infected cells (SARS-CoV-2 dsRNA): strongly reduced

CC1(C)C(N(O)C(=O)Nc2ccc(Cl)cc2)N(c2ccc(Cl)cc2)C(=O)N1CC(=O)N/N=C/C=C/c1ccc([N+](=O)[O-])o1 (stereo not drawn) [Eeyarestatin I, eeyarestatin I]
SARS-CoV-2 growth [11]: inhibited SARS-CoV-2 in a dose-dependent manner

CCC(CC)COC(=O)[C@H](C)N[P@](=O)(OC[C@H]1O[C@@](C#N)(c2ccc3c(N)ncnn23)[C@H](O)[C@@H]1O)Oc1ccccc1 [remdesivir, reference compound]
SARS-CoV-2 multicycle growth [1]: less potent
cytotoxicity in pneumocyte-like cells [7]: No cytotoxicity

Cc1cccc(/C=N/Nc2cc(N3CCOCC3)nc(OCCc3ccccn3)n2)c1 [Apilimod, apilimod, reference compound]
viral entry of SARS-CoV-1 S pseudotyped particles (luciferase) [2]: inhibited viral entry
VSV-G-mediated entry [4]: None of the compounds impacted
viral entry of SARS-CoV-2 S pseudotyped particles (luciferase) [6]: inhibited viral entry
cytotoxic effect (WST-8) (Vero E6 cells): No cytotoxic effect was observed

CC(C)C(=O)OC[C@H]1O[C@@H](n2ccc(NO)nc2=O)[C@H](O)[C@@H]1O [molnupiravir]
reduction of the rate of hospitalizations and death (SARS-CoV-2): 30%
